Most compounds without a hit are left out; they make up all but 1.7% or so of the library.
PP1 counter = blocks human PP1-alpha phosphatase, a PP5 counter-screen | 0.9% of 320,000 active | inhibition, % at 6.7 µM | AID 2235 | purified PP1alpha, OMFP fluorescence | P62136;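 active = inhibition above the mean inhibition of all tested compounds plus 3 SD, computed separately for each screening campaign, cut at about 15% in these data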
m5-HT2A agonist = mouse HTR2A agonism via beta-arrestin recruitment; CHO-K1 mHTR2A beta-arrestin complementation, luminescence; percent of 30 µM serotonin response; P35363; AID 624169; 0.66% of 360,000 active; activation, % at 7.6 µM;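 active = activation above a run cutoff, the mean activation of all tested compounds plus 3 SD, cut at about 14% in these data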;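 note: 0% = plate median of compound wells and 100% = 30 µM serotonin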
PP5 primary = inhibitors of human protein phosphatase 5 (PP5); purified PP5c, OMFP substrate fluorescence; 0.18% of 320,000 active; AID 1987; inhibition, % at 6.7 µM; P53041;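 active = inhibition above the campaign's mean inhibition across all tested compounds plus 3 SD, cut at about 9.5% in these data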;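 note: 0% = DMSO only and 100% = 100 µM cantharidin control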
Target sequence (P53041 whole entry, looked up): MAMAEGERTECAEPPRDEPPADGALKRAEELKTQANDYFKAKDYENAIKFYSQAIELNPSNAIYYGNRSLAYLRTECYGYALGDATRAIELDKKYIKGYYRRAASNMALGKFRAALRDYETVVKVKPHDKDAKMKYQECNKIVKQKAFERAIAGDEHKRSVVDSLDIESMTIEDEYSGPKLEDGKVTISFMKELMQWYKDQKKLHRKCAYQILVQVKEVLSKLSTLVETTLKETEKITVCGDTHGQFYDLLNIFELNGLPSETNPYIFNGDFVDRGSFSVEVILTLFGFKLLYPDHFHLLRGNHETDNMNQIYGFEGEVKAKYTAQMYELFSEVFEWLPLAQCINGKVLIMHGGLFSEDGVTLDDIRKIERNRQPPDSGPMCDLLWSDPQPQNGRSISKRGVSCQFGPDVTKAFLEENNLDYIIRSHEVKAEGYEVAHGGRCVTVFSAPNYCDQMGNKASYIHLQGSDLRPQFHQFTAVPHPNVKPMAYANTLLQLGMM
T cell modulator = modulates CD8 T cell binding to vesicles; AID 2052; 2C CD8+ T cell-vesicle binding, flow cytometry; stronger effect = lower value; response (vesicle binding), % at 7 µM; 0.068% of 330,000 active;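 active = response, share of CD8 T cells binding vesicles, and their 90th percentile fluorescence all below set limits, cut at about 80% in these data, passing the limit was not always enough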;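 note: values below 100% mean blocked vesicle binding to the CD8+ T cells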
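System: murine 2C transgenic CD8+ T lymphocytes; also added: QL9-loaded Drosophila micro-vesicles; times: binding 1.5 h at 37 °C; measured by: flow cytometry, PE anti-B7-1 (FL2) versus Alexa647 anti-CD8 (FL8), PFA-fixed; control set: Peptide-free naked vesicles (low) and QL9 vesicles with 0.7% DMSO vehicle (high)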
GASC-1 inh = inhibitors of human GASC-1 (JMJD2C) demethylase | Q9H3R0 | GST-JMJD2C(1-420) H3K9me3 demethylation, DELFIA europium | inhibition, % at 2.35 µM | 0.069% of 330,000 active;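 active = more than half of a compound's replicate wells show inhibition beyond 50%, single wells judged on their own value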;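 note: signal counts dimethyl H3K9 product captured on neutravidin plate; 0% = median of DMSO wells and 100% = 0.3 times that DMSO median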
PP1 inh confirm = confirmation of human PP1 phosphatase inhibitors; shares compounds with PP1 counter; purified PP1alpha, OMFP substrate fluorescence; inhibition, % at 6.7 µM; 52% of 1,900 active; AID 2358;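 active = mean PP1 inhibition above a set limit taken from the earlier primary screen, cut at about 15% in these data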
PP5 counter = counter-screen for PP1 inhibitors: human PP5 phosphatase inhibition; shares compounds with PP1 counter; purified PP5c, OMFP fluorescence; inhibition, % at 6.7 µM; 4% of 1,900 active;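 active = mean PP5 inhibition over triplicate wells above about 9.5% taken from the earlier PP1 screen, limit read from the data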
The depositor's hits bear a star; i = inactive; ? = inconclusive; . = no result given.

SMILES	PP1 counter	m5-HT2A agonist	PP5 primary	T cell modulator	GASC-1 inh	PP1 inh confirm	PP5 counter
O=C(Oc1ccc(/C=N/Nc2ccccc2)cc1)c1ccccc1	20.7*	-0.6	2.4	227.4	6.8	7.6	-3.2
CC(/C=C/C=C/c1ccccc1)=N/NC(=O)CNc1ccccc1C	-1.3	3.2	0.4	173.3	3.4	.	.
CN(CCc1cnn(C)c1)Cc1nc(CC2CC2)no1	0.1	-1.9	-1.9	158.0	8.6	.	.
O=C(N/N=C/c1ccncc1)c1cccc(S(=O)(=O)Nc2ccc(Cl)cc2)c1	20.8*	0.7	1.4	304.9	10.9	6.5	-3.8
CCC(=O)N1C(C(=O)N2CCCC2)CSC1c1ccc(OC)cc1 (configuration not stated)	-3.4	1.1	2.9	318.9	13.5	.	.
COCCN(C(=O)c1ccc(C)c(S(=O)(=O)N2CCOCC2)c1)c1c(N)n(CC(C)C)c(=O)[nH]c1=O	.	-1.9	.	.	.	.	.
Cc1[nH]c(=O)[nH]c(=O)c1CSc1nnc(CCCCCNC(=O)OC(C)(C)C)o1	23.3*	2.9	0.8	457.8	-1.8	-3.3	-3.3
COc1cc2c(cc1OC)-c1cc(NC3CCCC3)nc(=O)n1CC2	0.0	-2.1	8.6	415.5	17.4	.	.
Cc1ccc(C(=O)Nc2nc(-c3ccccn3)cs2)o1	23.4*	-2.1	0.3	153.4	-2.9	12.9	-1.7
O=C1C(Cc2ccccc2)Nc2ncnc(N3CCc4ccccc4C3)c2N1Cc1ccc(Cl)cc1 (configuration not stated)	24.4*	-0.9	3.7	.	3.1	20.1*	5.7
Cc1cc(N2C(=O)C(O)=C(C(=O)c3ccco3)C2c2ccc(Cl)cc2)no1 (configuration not stated)	19.7*	1.7	0.6	246.1	5.6	17.4*	-0.5
CCc1nnc2n1N=C(c1ccc(-c3cc(Cl)ccc3Cl)o1)CS2	23.1*	0.8	1.8	632.3	5.3	12.0	-3.7
Cc1cc(C(=O)CSc2nc(N)cc(=O)[nH]2)c(C)n1CC1CCCO1 (configuration not stated)	.	-0.5	.	404.3	-5.7	.	.
O=c1[nH]cc(S(=O)(=O)N2CCN(c3cccc(Cl)c3)CC2)c(=O)[nH]1	2.9	-4.9	3.6	960.8	-9.4	.	.
CCOC(=O)c1ccc(NC(=O)C2C3CCC(C3)C2C(=O)O)cc1 (configuration not stated)	-0.8	2.8	-5.4	196.6	-3.2	.	.
O=C(NCCCc1ccccc1)c1cnc2n(c1=O)CCS2	-7.4	-3.1	2.9	430.7	-1.7	.	.
CSc1nsc(SCC(=O)Nc2nc3ccc(C)cc3s2)n1	25.9*	3.2	-0.4	185.0	-7.2	18.7*	-4.8
O=Cc1cn(-c2ccccc2)nc1-c1cc2cc(O)ccc2oc1=O	28.1*	-2.3	2.1	378.2	-0.6	18.1*	-1.6
CCOC(=O)C1CCN(C(=O)Cn2cnc3sc(C)c(S(=O)(=O)N4CCCCC4)c3c2=O)CC1	-2.9	5.0	3.0	377.8	-3.9	.	.
Cc1cccc(-c2nnc(C(C)Nc3cccc(C(=O)NC4CC4)c3)o2)c1 (configuration not stated)	.	1.6	.	.	.	.	.
CCCCCCCCCCCCCCCC[n+]1ccc(/C=N/O)cc1	53.8*	4.6	7.9	400.7	9.1	32.2*	14.9*
C[C@H](CO)N1C[C@H](C)[C@@H](CN(C)CC2CCCCC2)Oc2c(NS(=O)(=O)c3ccc(F)cc3)cccc2C1=O	.	-11.3	.	286.6	.	.	.
COc1ccc(CN(Cc2cc3cc(C)ccc3[nH]c2=O)C(=O)N(C)C)cc1	-0.5	-2.4	-1.2	346.2	4.1	.	.
O=C(O)C1=CC[C@@H](c2ccc(Cl)cc2)N(S(=O)(=O)c2ccc(Cl)cc2)[C@H]1c1cccc(Cl)c1	23.1*	2.8	-2.9	512.8	7.6	12.5	-3.6
O=c1c(OCc2ccccc2)cccn1Cc1ccccc1	.	-6.6	.	.	.	.	.
SMILES	PP1 counter	m5-HT2A agonist	PP5 primary	T cell modulator	GASC-1 inh	PP1 inh confirm	PP5 counter
O=C(C1=C(O)C(=O)N(c2nc3ccc(Cl)cc3s2)C1c1ccco1)c1ccco1 (configuration not stated)	18.7*	-0.2	0.4	888.5	-5.3	25.2*	-2.0
Cn1c(SCC(=O)c2ccccc2)nnc1-c1ccncc1	-0.8	-5.4	-1.0	417.1	-3.7	.	.
C=CCN(CC=C)S(=O)(=O)c1ccc(C(=O)Nc2nnc(CSC)o2)cc1	22.0*	-0.8	0.0	171.4	7.5	18.6*	6.6
O=C(C1=C(O)C(=O)N(c2nccs2)C1c1ccccc1)c1cc2ccccc2o1 (configuration not stated)	8.8	1.7	-0.7	189.7	-4.1	.	.
CCOC(=O)c1ccc(NC(=O)CSc2nnc(CCc3ccc(C)o3)n2-c2ccccc2)cc1	19.3*	-4.6	2.6	221.4	-12.1	13.7	-2.8
O=C1c2cccc3c(Cl)ccc(c23)C(=O)N1O	38.3*	-2.5	1.8	503.7	0.1	29.9*	-5.7
COc1cccc(N=Nc2ccc(O)c3ncccc23)c1	26.9*	-15.7	3.7	205.5	1.2	23.4*	-1.1
CCOC(=O)c1cc(NC(=O)C2C3CCC(O3)C2C(=O)O)cc(C(=O)OCC)c1 (configuration not stated)	56.9*	-3.8	64.8*	464.0	2.5	12.7	18.6*
O=C(Nc1ccc(Oc2ccc3c(c2)C(=O)N(c2ccc(O)cc2)C3=O)cc1)c1cccs1	22.0*	6.5	-2.5	258.6	8.4	9.7	-5.3
COc1cccc(/C=N/NC(=O)C(=O)Nc2ccccc2OC(F)(F)C(F)F)c1O	19.6*	-4.8	1.9	300.2	-0.9	27.1*	-3.3
Cc1nc2ccccc2c(=O)n1-c1ccc(NS(=O)(=O)c2ccc(F)cc2)cc1	-5.6	-1.5	0.1	274.7	?	.	.
Cc1cc(Cl)ccc1Oc1ccccc1C(=O)CC#N	19.8*	6.5	1.3	392.1	-7.4	-0.1	-7.6
CC(=C/C(=O)O)/C=C/c1ccc(Cl)o1	2.0	0.0	-2.6	391.9	10.8	.	.
O=C(c1nc2ccccn2c1CN1CCCC(c2nc3ccccc3o2)C1)N1CCCC1 (configuration not stated)	-1.4	-0.5	-1.6	272.8	-12.6	.	.
O=c1c(C=NCCCn2ccnc2)c(-c2ccccc2)[nH]n1-c1nc2ccccc2s1	29.1*	0.2	4.6	354.5	?	2.2	-1.2
c1ccc(N(c2ccccc2)c2nc(-n3ccnc3)nc(-n3ccnc3)n2)cc1	50.2*	-0.7	1.2	227.4	9.0	49.8*	0.4
COc1cccc(CN(C)C(=O)CN2C(=O)NC(c3ccccc3)(c3ccccc3)C2=O)c1OC	1.6	-7.2	4.7	353.3	.	.	.
COc1cc(OC)c(OC)cc1CNC(=O)c1cc(=O)[nH]c2ccccc12	2.6	-9.8	-0.3	412.8	-12.5	.	.
Nc1c(Cl)cc(-c2csc(N3CCCC3c3nc4cc(Cl)c(Cl)cc4n3CCCO)n2)cc1Cl (configuration not stated)	4.0	-1.4	2.3	236.1	-2.0	.	.
COC(=O)c1sc(N2C(=O)C(O)=C(C(=O)c3ccc(C)o3)C2c2cccs2)nc1C (configuration not stated)	22.8*	-2.6	2.1	0.0	-6.6	20.7*	-0.4
COc1ccc(/C=N/NC(=O)c2ccc(NC(C)=O)cc2)cc1COc1ccc(F)cc1F	21.8*	-5.1	1.5	467.6	13.8	12.1	-2.0
c1ccc(CCNc2nc(-c3ccccn3)cs2)cc1	35.0*	-3.9	4.2	999.9	-10.1	44.1*	5.1

From PubChem BioAssay
